Experimental data reported in ChEMBL document CHEMBL5674889, “Enhanced JunD/RSK3 signalling due to loss of BRD4/FOXD3/miR-548d-3p axis determines BET inhibition resistance” (2020).
The source made the active and inactive calls.

Key:
[1] = tested on: MDA-MB-231; assay: Effect on human BRD4-knockdown MDA-MB-231 cells assessed as miR-548d-3p expression at 1 uM by real-time PCR analysis; type: functional, cell-based
[2] = tested on: BT-549; assay: Effect on human BT-549 cells assessed as miR-548d-5p expression at 1 uM by real-time PCR analysis; type: functional, cell-based
[3] = tested on: BT-549; assay: Downregulation of miR-548d-3p expression in human BT-549 cells at 1 uM by real-time PCR analysis; type: functional, cell-based
[4] = tested on: MDA-MB-231; assay: Downregulation of miR-548d-3p expression in human MDA-MB-231 cells at 1 uM by real-time PCR analysis; type: functional, cell-based
[5] = tested on: MDA-MB-231; assay: Antiproliferative activity in human RPS6KA2 expressed in JUND knock-down MDA-MB-231 cells assessed as inhibition of cell growth at 1 uM by CCK-8 assay; type: functional, cell-based
[6] = tested on: MDA-MB-231; assay: Induction of apoptosis in human MDA-MB-231 cells expressing vector control assessed as viable cells at 1 uM by Annexin V-FITC flow cytometric analysis (reference value: 91.91%); type: functional; details: read-out: Activity
Method in brief: (§1)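 Stable clones (vector, RSK3-overexpressing or RPS6KA2-knockdown) treated ± JQ1 1 μM. Cells washed twice in PBS, resuspended at 1 × 10^6 cells/ml in binding buffer, stained with Annexin V-FITC and propidium iodide for 10 min at room temperature in the dark, then read by flow cytometry. Three independent experiments; one-way ANOVA.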

[7] = tested on: BT-549; assay: Cytotoxicity in human RSK3-overexpressing BT-549 cells assessed as cell viability at 1 uM for 48 hrs by CellTiter-Glo luminescent cell viability assay; type: functional, cell-based
Method in brief: (§2)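 CellTiter-Glo viability: stable overexpressing or shRNA clones (puromycin 1.0 μg/ml selection) seeded 3000 cells/well, adhered overnight, then exposed to 1 μM for 48 h. Luminescence is background-subtracted and normalised to DMSO-treated control. Triplicates, mean ± SD, one-way ANOVA. MDA-MB-231 cells are kept in DMEM and BT549 in RPMI-1640, each with 10% FBS.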

[8] = tested on: BT-549; assay: Effect on human JUND-overexpressing BT-549 cells assessed as RSK3 protein expression at 1 uM by Western blot analysis; type: functional, cell-based
Method in brief: (§3)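 RSK3 and JunD were probed by western blot in JUND-knockdown or JUND-overexpressing stable clones and their controls, all selected with puromycin 1.0 μg/ml. Antibodies used at 1:1000.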

[9] = tested on: MDA-MB-231; assay: Effect on human RPS6KA2-knockdown MDA-MB-231 cells assessed as RSK3 protein expression at 1 uM by Western blot analysis; type: functional, cell-based
[10] = tested on: MDA-MB-231; assay: Effect on human JUND-knockdown MDA-MB-231 cells assessed as reduction of RSK3 protein expression at 1 uM by Western blot analysis; type: functional, cell-based; method in brief: as §3
[11] = tested on: BT-549; assay: Effect on human JUND-knockdown BT-549 cells assessed as reduction of RSK3 protein expression at 1 uM by Western blot analysis; type: functional, cell-based; method in brief: as §3
[12] = tested on: HEK-293T; assay: Effect on induction of RPS6KA2 transcription in human HEK293T cells transfected with RPS6KA2 assessed as luciferase activity at 1 uM for 6 hrs by Luciferase reporter assay; type: functional, cell-based
Method in brief: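 HEK293T were transfected with wild-type or mutant RPS6KA2 enhancer luciferase construct, ± JUND co-transfection (FuGene 6, 24 h). Cells then treated with DMSO or JQ1 1 μM for 6 h. Dual-luciferase activity expressed as fold over vector control; three experiments in triplicate.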

[13] = tested on: MDA-MB-231; assay: Antiproliferative activity in human RPS6KA2-knockdown MDA-MB-231 cells assessed as cell viability at 1 uM for 48 hrs by CellTiter-Glo luminescent cell viability assay; type: functional, cell-based; method in brief: as §2
[14] = tested on: MDA-MB-231; assay: Effect on human RPS6KA2-knockdown MDA-MB-231 cells assessed as inhibition tumor sphere formation at 1 uM by Tumor sphere assay; type: functional, cell-based
[15] = tested on: MDA-MB-231; assay: Antitumor activity against human MDA-MB-231 cells xenografted in BALB/c nude mouse assessed as reduction in tumor weight at 35 mg/kg/day, sc administered every 2 days; type: functional, organism-based; details: time 2.0 day
Method in brief: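 Female BALB/c nude mice aged 4–6 weeks received 1 × 10^6 MDA-MB-231 control or knockdown cells subcutaneously, n = 7 per group. Dosing at 35 mg/kg every 2 days began at an average tumour volume of 90 mm3. Tumours were weighed after 25 days.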

[16] = tested on: BT-549; assay: Effect on induction of RPS6KA2 transcription in human BT-549 cells assessed as enhanced luciferase activity at 1 uM for 6 hrs by Luciferase reporter assay; type: functional, cell-based
Method in brief: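 Control or JunD-shRNA BLBC cells were transfected with the RPS6KA2 enhancer luciferase reporter (FuGene 6, 24 h) and then treated with DMSO or JQ1 1 μM for 6 h. Dual-luciferase read-out given as fold induction over vector control. Three experiments in triplicate.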

[17] = tested on: MDA-MB-231; assay: Antiproliferative activity in human MDA-MB-231 cells assessed as cell growth in the presence of miR-548d-3p at 1 uM by CCK-8 assay; type: functional, cell-based
Method in brief: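 BLBC cells transfected with miR-548d-3p mimic or inhibitor, with or without JQ1; growth read by CCK-8 assay relative to DMSO-treated control, seeded at 3000/well. Triplicates, mean ± SD, one-way ANOVA.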

[18] = tested on: MDA-MB-231; assay: Effect on human BRD4-knockdown MDA-MB-231 assessed as decreased luciferase activity at 1 uM for 6 hrs by Luciferase reporter assay; type: functional, cell-based
[19] = tested on: MDA-MB-231; assay: Antiproliferative activity in human FOXD3-knockdown MDA-MB-231 cells assessed as cell growth at 1 uM by CCK-8 assay; type: functional, cell-based
[20] = tested on: BT-549; assay: Antiproliferative activity in human BT-549 cells assessed as cell growth in the presence of EAI045 at 1 uM by CellTiter-Glo luminescent cell viability assay; type: functional, cell-based
Method in brief: (§4)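 BLBC cells seeded at 3000/well, adhered overnight, then exposed to JQ1 (1 μM) with or without an EGFR inhibitor (1 μM) for 48 h; control and RPS6KA2-shRNA clones tested. Viability by CellTiter-Glo luminescence, background-subtracted and normalized to DMSO-treated control; triplicates, mean ± SD, one-way ANOVA against JQ1 alone.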

[21] = tested on: MDA-MB-231; assay: Antiproliferative activity in human MDA-MB-231 cells assessed as cell growth in the presence of osimertinib at 1 uM by CellTiter-Glo luminescent cell viability assay; type: functional, cell-based; method in brief: as §4
[22] = tested on: MDA-MB-231; assay: Antiproliferative activity in human RPS6KA2-knockdown MDA-MB-231 cells assessed as cell growth at 1 uM by CCK-8 assay; type: functional, cell-based
[23] = tested on: BT-549; assay: Antiproliferative activity in human RPS6KA2-knockdown BT-549 cells assessed as cell growth at 1 uM by CCK-8 assay; type: functional, cell-based
[24] = tested on: MDA-MB-231; assay: Antiproliferative activity in human MDA-MB-231 cells assessed as cell growth inhibition for 48 hrs in the presence of […] at 1 uM by CCK-8 assay; type: functional, cell-based
[25] = tested on: BT-549; assay: Antiproliferative activity in human RPS6KA2-knockdown BT-549 cells assessed as inhibited cell growth at 1 uM for 48 hrs by CCK-8 assay; type: functional, cell-based
[26] = tested on: MDA-MB-231; assay: Induction of apoptosis in human MDA-MB-231 cells over expressing RSK3 assessed as viable cells at 1 uM by Annexin V-FITC flow cytometric analysis (reference value: 91.18%); type: functional; details: read-out: Activity; method in brief: as §1

Cc1sc2c(c1C)C(c1ccc(Cl)cc1)=N[C@@H](CC(=O)OC(C)(C)C)c1nnc(C)n1-2
active: Activity [1] | Activity [2] | Activity [3] | Activity [4] | Activity [5] | Activity [7] | Activity [8] | Activity [9] | Activity [10] | Activity [11] | Activity [12] | Activity [13] | Activity [14] | Activity [15] | Activity [16] | Activity [17] | Activity [18] | Activity [19] | Activity [20] | Activity [21] | Activity [22] | Activity [23] | Activity [24] | Activity [25]
88.3%: viability at 1 µM [26]
76.7%: viability at 1 µM [6]
